Test results from PMC3924180 (Analytical chemistry, 2013).

Legend:
[1] = system: protein tyrosine phosphatase (PTP); experiment: Single cell phosphatase activity assay; assay type: cell-based, human; conditions: BEAS-2B cells pretreated with the inhibitor; abstract
In short: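 BEAS-2B cells grown in KGM on glass-coverslip chambers, kept at 37 °C under warm ECB (HEPES buffer, pH 7.4). Microinjected with fluorescent phosphopeptide substrate pTS13 and laser-lysed after 60 s. Contents were electrokinetically loaded and separated by CE-LIF in borate/SDS/NaCl, pH 7.4. Dephosphorylation was taken as the […] peak area over the combined pTS13 + TS13 areas. Treated and untreated cells were compared by bootstrapping (10,000 samples).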

[2] = system: protein tyrosine phosphatase (PTP); experiment: Single cell phosphatase activity assay; assay type: cell-based, human; conditions: primary hAECs pre-incubated with the inhibitor; abstract

Row | Compound | inhibition relative to PTP activity in untreated controls [1] | median PTP inhibition [2]
1 | pervanadate | 76% | 91%
2 | [Zn+2] [Zn^2+] | 69% | 88%
3 | O=C1C=Cc2ccccc2C1=O [1,2-naphthoquinone] | 100% | 87%
